Active and inactive are the calls of the source. The calls are words filed in the database; no cut-off is given here.
Columns and labels:
Mus musculus [1] = assay: Analgesic activity in sc dosed Swiss-Webster mouse time of peak effect; format: functional
Mus musculus [2] = assay: Inhibition of morphine sulfate-induced analgesic activity in Swiss-Webster mouse at 350 mg/kg, sc after 2 hrs; format: functional, organism-based; parameters: dose 350 mg/kg
Outline: (§1)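 Male Swiss-Webster mice, 20–25 g. Challenge was 10 mg/kg morphine sulfate in 8–10 mice, read by the modified D'Amour–Smith test. Where block was seen, morphine ED50 (95% limits) was found by Litchfield–Wilcoxon.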

Mus musculus [3] = assay: Analgesic activity in sc dosed Swiss-Webster mouse after 30 mins; format: functional; conditions: 0.5 h
Mus musculus [4] = assay: Analgesic activity in Swiss-Webster mouse assessed as time required for sustainance of activity at 350 mg/kg, sc; format: functional; conditions: route subcutaneous
Mus musculus [5] = assay: Inhibition of morphine sulfate-induced analgesic activity in Swiss-Webster mouse at 50 mg/kg, sc after 2 hrs; format: functional, organism-based; parameters: dose 50 mg/kg; outline: as §1
Mus musculus [6] = assay: Analgesic activity in Swiss-Webster mouse assessed as time required for sustainance of activity at 50 mg/kg, sc; format: functional; conditions: route subcutaneous
Mus musculus [7] = assay: Analgesic activity in Swiss-Webster mouse assessed as time required for sustainance of activity at 40 mg/kg, sc; format: functional; conditions: route subcutaneous
Mus musculus [8] = assay: Inhibition of morphine sulfate-induced analgesic activity in Swiss-Webster mouse at 40 mg/kg, sc after 3 hrs; format: functional, organism-based; parameters: dose 40 mg/kg; outline: as §1
Mus musculus [9] = assay: Analgesic activity in Swiss-Webster mouse assessed as time required for sustainance of activity at 5 mg/kg, sc; format: functional; conditions: route subcutaneous
Mus musculus [10] = organism: Mus musculus; assay: Narcotic agonist activity in morphine-dependent mouse assessed as suppression of abstinence; format: functional, organism-based
Outline: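 Single-dose suppression test in morphine-dependent mice after withdrawal (method of Takemori et al.); compound given sc.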

[11] = target: T1, Opioid receptors; mu/kappa/delta (Homo sapiens, UniProt P41145+P41143+P35372); assay: Displacement of [3H]naloxone from opiate receptor (unknown origin) after 10 mins
Mus musculus [12] = assay: Analgesic activity in Swiss-Webster mouse assessed as time required for sustainance of activity at 2 mg/kg, sc; format: functional; conditions: route subcutaneous
[13] = target: T1, Opioid receptors; mu/kappa/delta; assay: Ratio of IC50 for opiate receptor (unknown origin) after 10 mins in presence of NaCl to IC50 for opiate receptor (unknown origin) after 10 mins
Outline: (§2)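 [3H]naloxone 1.5×10^-9 M bound to a brain homogenate (Pert–Snyder method as modified by Pasternak, with a preincubation step), 10 min incubation. Run with and without 100 mM NaCl. Stereospecific binding was defined with 1×10^-6 M levallorphan. IC50 is the concentration giving 50% inhibition of stereospecific binding, and the ratio is IC50 with NaCl over IC50 without.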

[14] = target: T1, Opioid receptors; mu/kappa/delta; assay: Displacement of [3H]naloxone from opiate receptor (unknown origin) after 10 mins in presence of NaCl; outline: as §2
Mus musculus [15] = assay: Inhibition of morphine sulfate-induced analgesic activity in Swiss-Webster mouse at 2 to 32 mg/kg, sc after 2 to 4 hrs; format: functional, organism-based
Outline: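 Male Swiss-Webster mice received the maleimide blocker sc at 2, 8 or 32 mg/kg (40% propylene glycol). Morphine sulfate dose-response was run after reaction time returned to control (2, 3 or 4 h). Morphine ED50 and 95% limits were taken by Litchfield–Wilcoxon, and curve slopes were compared.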

Mus musculus [16] = assay: Ratio of morphine ED50 to compound ED50 for sc dosed Swiss-Webster mouse; format: functional
Mus musculus [17] = assay: Analgesic activity in Swiss-Webster mouse at 2 mg/kg, sc in presence of naloxone; format: functional, organism-based; parameters: dose 2 mg/kg
Outline: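 Mice were pretreated with naloxone, then given blocker 2 mg/kg sc. After 2 h, when the naloxone effect had ended, morphine analgesia was tested in the same animals (modified D'Amour–Smith). Counts are responders per 10 mice.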

Mus musculus [18] = assay: Inhibition of morphine sulfate-induced analgesic activity in Swiss-Webster mouse at 100 mg/kg, sc after 2 hrs; format: functional, organism-based; parameters: dose 100 mg/kg; outline: as §1
Mus musculus [19] = assay: Analgesic activity in Swiss-Webster mouse assessed as time required for sustainance of activity at 100 mg/kg, sc; format: functional; conditions: route subcutaneous
Mus musculus [20] = assay: Analgesic activity in Swiss-Webster mouse assessed as time required for sustainance of activity at 380 mg/kg, sc; format: functional; conditions: route subcutaneous
Mus musculus [21] = assay: Inhibition of morphine sulfate-induced analgesic activity in Swiss-Webster mouse at 380 mg/kg, sc after 5.5 hrs; format: functional, organism-based; parameters: dose 380 mg/kg; outline: as §1
Mus musculus [22] = assay: Inhibition of morphine sulfate-induced analgesic activity in Swiss-Webster mouse at 100 mg/kg, sc after 1 hr; format: functional, organism-based; parameters: dose 100 mg/kg; outline: as §1
Mus musculus [23] = assay: Analgesic activity in Swiss-Webster mouse assessed as time required for sustainance of activity at 2.7 mg/kg, sc; format: functional; conditions: route subcutaneous

T1 sequence (P35372 whole entry, looked up): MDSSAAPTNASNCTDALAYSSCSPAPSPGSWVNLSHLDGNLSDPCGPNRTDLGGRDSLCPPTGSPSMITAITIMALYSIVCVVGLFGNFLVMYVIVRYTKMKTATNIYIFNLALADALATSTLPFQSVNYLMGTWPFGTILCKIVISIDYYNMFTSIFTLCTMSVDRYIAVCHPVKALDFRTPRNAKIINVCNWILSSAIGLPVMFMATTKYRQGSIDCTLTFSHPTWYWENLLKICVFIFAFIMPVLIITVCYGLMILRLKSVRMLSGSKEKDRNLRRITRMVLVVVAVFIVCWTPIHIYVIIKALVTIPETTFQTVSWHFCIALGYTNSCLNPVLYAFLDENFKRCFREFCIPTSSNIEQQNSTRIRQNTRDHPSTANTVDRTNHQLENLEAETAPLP
T1 sequence (P41143 whole entry, looked up): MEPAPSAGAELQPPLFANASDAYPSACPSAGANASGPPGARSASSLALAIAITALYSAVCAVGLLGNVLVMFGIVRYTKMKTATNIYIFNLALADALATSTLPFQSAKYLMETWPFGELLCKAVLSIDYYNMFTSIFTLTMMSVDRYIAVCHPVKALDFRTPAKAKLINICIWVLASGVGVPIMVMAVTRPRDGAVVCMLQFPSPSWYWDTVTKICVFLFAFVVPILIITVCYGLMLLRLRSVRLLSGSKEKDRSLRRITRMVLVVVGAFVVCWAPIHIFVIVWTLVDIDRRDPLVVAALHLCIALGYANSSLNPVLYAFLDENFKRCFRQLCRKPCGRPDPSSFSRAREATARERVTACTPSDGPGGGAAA
T1 sequence (P41145 whole entry, looked up): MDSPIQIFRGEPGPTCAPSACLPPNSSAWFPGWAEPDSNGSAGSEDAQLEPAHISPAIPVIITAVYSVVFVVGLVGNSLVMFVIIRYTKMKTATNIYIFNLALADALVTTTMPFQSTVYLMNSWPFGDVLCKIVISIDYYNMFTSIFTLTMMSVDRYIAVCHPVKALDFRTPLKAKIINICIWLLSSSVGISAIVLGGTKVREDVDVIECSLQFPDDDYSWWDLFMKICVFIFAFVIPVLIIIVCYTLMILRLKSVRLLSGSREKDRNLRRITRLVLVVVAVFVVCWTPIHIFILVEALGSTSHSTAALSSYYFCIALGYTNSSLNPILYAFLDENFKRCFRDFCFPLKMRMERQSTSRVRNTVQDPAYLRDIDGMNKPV

SMILES: CCOC(=O)/C=C/C(=O)Nc1ccccc1CCCN1CC[C@]23CCCC[C@H]2[C@H]1Cc1ccc(O)cc13
- Time (Mus musculus [1]): 15 min
- inhibition (Mus musculus [2]): Active
- ED50 (Mus musculus [3]): 84 mg/kg
- Time (Mus musculus [4]): 2 h

SMILES: CCOC(=O)/C=C\C(=O)Nc1cccc(CCCN2CC[C@]34CCCC[C@H]3[C@H]2Cc2ccc(O)cc24)c1
- ED50 (Mus musculus [3]): > 100 mg/kg
- inhibition (Mus musculus [5]): Active
- Time (Mus musculus [6]): 2 h

SMILES: CCOC(=O)CCC(=O)Nc1cccc(CCN2CC[C@]34CCCC[C@H]3[C@H]2Cc2ccc(O)cc24)c1
- Time (Mus musculus [1]): 60 min
- Time (Mus musculus [7]): 3 h
- ED50 (Mus musculus [3]): 6 mg/kg
- inhibition (Mus musculus [8]): Active

SMILES: CC(=O)Oc1ccc2c(c1)[C@@]13CCCC[C@H]1[C@@H](C2)N(CCc1ccc(N2C(=O)C=CC2=O)cc1)CC3
- Time (Mus musculus [9]): 4 h
- Time (Mus musculus [1]): 30 min
- inhibition (Mus musculus [10]): Active
- ED50 (Mus musculus [3]): 0.59 mg/kg

SMILES: CC(=O)Oc1ccc2c(c1)[C@@]13CCCC[C@H]1[C@@H](C2)N(CCCc1ccc(N2C(=O)C=CC2=O)cc1)CC3
- ED50 (Mus musculus [3]): > 50 mg/kg
- inhibition (Mus musculus [5]): Active
- Time (Mus musculus [6]): 2 h

SMILES: O=C1C=CC(=O)N1c1ccc(CCN2CC[C@]34CCCC[C@H]3[C@H]2Cc2ccc(O)cc24)cc1
- IC50 [11]: 5.3 nM
- Time (Mus musculus [12]): 2 h
- Time (Mus musculus [1]): 30 min
- Ratio IC50 [13]: > 10
- inhibition (Mus musculus [10]): Active
- IC50 [14]: 5.7 ×10⁻⁸ M
- ED50 (Mus musculus [3]): 1.1 mg/kg
- inhibition (Mus musculus [15]): Active
- Ratio ED50 (Mus musculus [16]): 4
- Activity (Mus musculus [17]): inactive

SMILES: O=C1C=CC(=O)N1c1cccc(CCCN2CC[C@]34CCCC[C@H]3[C@H]2Cc2ccc(O)cc24)c1
- ED50 (Mus musculus [3]): > 50 mg/kg
- inhibition (Mus musculus [5]): Active
- Time (Mus musculus [6]): 2 h

SMILES: CCOC(=O)CCC(=O)Nc1ccc(CCCN2CC[C@]34CCCC[C@H]3[C@H]2Cc2ccc(O)cc24)cc1
- inhibition (Mus musculus [18]): Active
- Time (Mus musculus [1]): 30 min
- Time (Mus musculus [19]): 2 h
- ED50 (Mus musculus [3]): 78.2 mg/kg

SMILES: CCOC(=O)CCC(=O)Nc1ccccc1CCCN1CC[C@]23CCCC[C@H]2[C@H]1Cc1ccc(O)cc13
- inhibition (Mus musculus [18]): Active
- Time (Mus musculus [19]): 2 h
- ED50 (Mus musculus [3]): > 100 mg/kg

SMILES: CCOC(=O)/C=C/C(=O)Nc1cccc(CCCN2CC[C@]34CCCC[C@H]3[C@H]2Cc2ccc(O)cc24)c1
- Time (Mus musculus [20]): 5.5 h
- Time (Mus musculus [1]): 30 min
- ED50 (Mus musculus [3]): 76.5 mg/kg
- inhibition (Mus musculus [21]): Active

SMILES: CCOC(=O)/C=C\C(=O)Nc1ccccc1CCCN1CC[C@]23CCCC[C@H]2[C@H]1Cc1ccc(O)cc13
- inhibition (Mus musculus [18]): Active
- Time (Mus musculus [19]): 2 h
- ED50 (Mus musculus [3]): > 100 mg/kg

SMILES: O=C(CBr)Nc1cccc(CCCN2CC[C@]34CCCC[C@H]3[C@H]2Cc2ccc(O)cc24)c1
- Time (Mus musculus [19]): 1 h
- ED50 (Mus musculus [3]): > 100 mg/kg
- inhibition (Mus musculus [22]): Active

SMILES: CCOC(=O)CCC(=O)Nc1ccc(CCN2CC[C@]34CCCC[C@H]3[C@H]2Cc2ccc(O)cc24)cc1
- Time (Mus musculus [23]): 4 h
- Time (Mus musculus [1]): 60 min
- inhibition (Mus musculus [10]): Active
- ED50 (Mus musculus [3]): 0.71 mg/kg
- Ratio ED50 (Mus musculus [16]): 4

SMILES: CCOC(=O)CCC(=O)Nc1cccc(CCCN2CC[C@]34CCCC[C@H]3[C@H]2Cc2ccc(O)cc24)c1
- Time (Mus musculus [1]): 30 min
- Time (Mus musculus [19]): 1 h
- ED50 (Mus musculus [3]): 77.9 mg/kg
- inhibition (Mus musculus [22]): Active

SMILES: O=C(CBr)Nc1ccccc1CCCN1CC[C@]23CCCC[C@H]2[C@H]1Cc1ccc(O)cc13
- Time (Mus musculus [19]): 1 h
- ED50 (Mus musculus [3]): > 100 mg/kg
- inhibition (Mus musculus [22]): Active

SMILES: CCOC(=O)/C=C/C(=O)Nc1ccccc1CCN1CC[C@]23CCCC[C@H]2[C@H]1Cc1ccc(O)cc13
- ED50 (Mus musculus [3]): > 150 mg/kg
